{"source": "the RNAGym collection of RNA variant scans (doi:10.1126/science.aae0568)", "parents": {"B1": {"name": "tRNA (parent)", "chain": "GUUCCGUUGGCGUAAUGGUAACGCGUCUCCCUCCUAAGGAGAAGACUGCGGGUUCGAGUCCCGUACGGAACG"}}, "note": "This sample holds only a part of the variants without activity.", "data": [{"variants_of": "B1", "test": "yeast fitness relative to wild type (ratio to wild type); higher = fitter; tRNA-Arg(CCU), competitive growth, 37 C, YPD", "outline": "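Variants of the tRNA-Arg(CCU) gene were chemically synthesised with a 3% per-site mutation rate across 69 sites and placed at the native genomic locus in Saccharomyces cerevisiae. Six parallel replicates of the pooled strains were competed in YPD at 37°C for 24 hours, and gene amplicons from the start and end populations were read by 100-nucleotide paired-end sequencing. Darwinian fitness relative to wild type was derived from changes in genotype frequencies. Genotypes required ≥ 100 starting reads, and estimates < 0.5 were set to 0.5.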", "values": [{"variant": "GUUCGGUUGGCGUAAUGGCAACGCGUCUCCCUCCUAAGGAGAAGACUGCGGGUUCGUGUCCCGUACGGAACG", "note": "[C5G U19C A57U]", "yeast fitness": 0.533}, {"variant": "GUUCGGUUGGCGUAAUGGCAACGUGUCUCCCUCCUAAGGAGAAGACUGCGGGUUCGAGUCCCGUACGGAACG", "note": "[C5G U19C C24U]", "yeast fitness": 0.684}, {"variant": "GUUCGGUUGGCGUAAUGGCAACGCGUCUCCCCCCUAAGGAGAAGACUGCGGGUUCGAGUCCCGUACGGAACG", "note": "[C5G U19C U32C]", "yeast fitness": 0.766}, {"variant": "GUUCGGUUGGCGUAAUGGCAACGCGUCUCCCUCCAAAGGAGACGACUGCGGGUUCGAGUCCCGUACGGAACG", "note": "[C5G U19C U35A A43C]", "yeast fitness": "≤ 0.5"}, {"variant": "GUUCGGUUGGCGUAAUGGGAACGCGUCUCCCUCCUAAGGAGAAGACUGCGGGUUCGAGUCCCGUACGGAACG", "note": "[C5G U19G]", "yeast fitness": 0.916}, {"variant": "GUUCGGUUGGCGUAAUGGGAAUGCGUCUCCCUCCUAAGGAGACGACUGCGAGUUCGAGUCCCGUACGGAACG", "note": "[C5G U19G C22U A43C G51A]", "yeast fitness": "≤ 0.5"}, {"variant": "GUUCGGUUGGCGUAAUGGGAAUGCGUCUCCCCCCUAAGGAGAAGACUGCGGGUUCGAGUCCCGUCUGGAACG", "note": "[C5G U19G C22U U32C A65C C66U]", "yeast fitness": "≤ 0.5"}, {"variant": "GUUCGGUUGGCGUAAUGGUAACGCGACUCCCUCCUCAGGAGAAGACUGCGGGUUCGAGUCGCGUACGGGACG", "note": "[C5G U26A A36C C61G A69G]", "yeast fitness": "≤ 0.5"}, {"variant": "GUUCGGUUGGCGUAAUGGUAACGCGACUCCCUCCUAAGGAGAAGACUGCGGGUUCGAGUCCCGUACGGCACG", "note": "[C5G U26A A69C]", "yeast fitness": 0.634}, {"variant": "GUUCGGUUGGCGUAAUGGUAACGCGACUCCCUCCUAAGGAGAAGAUUGCGGGUUCGAGUCCCGUACGGAACG", "note": "[C5G U26A C46U]", "yeast fitness": 0.96}, {"variant": "GUUCGGUUGGCGUAAUGGUAACGCGCCUCCCUCCUAAGGAGGAGACUGCGGGUUCGGGUCCCGUACGGAGCG", "note": "[C5G U26C A42G A57G A70G]", "yeast fitness": "≤ 0.5"}, {"variant": "GUUCGGUUGGCGUAAUGGUAACGCGCCUCCCUCCUAAGGAGGAGACUGCGGGUUCGGGUCUCGUACGGAACG", "note": "[C5G U26C A42G A57G C61U]", "yeast fitness": "≤ 0.5"}, {"variant": "GUUCGGUUGGCGUAAUGGUAACGCGCCUCCCUCCUAAGGAGAGGACCGCGGGUUCGAGUCCCGUACGGAACG", "note": "[C5G U26C A43G U47C]", "yeast fitness": "≤ 0.5"}, {"variant": "GUUCGGUUGGCGUAAUGGUAACGCGCCUCCCUCCUAAGGAGAGGACCGCGGGUUCGAGUCCCGAACGGAACG", "note": "[C5G U26C A43G U47C U64A]", "yeast fitness": "≤ 0.5"}, {"variant": "GUUCGGUUGGCGUAAUGGUAACGCGCCUCCCUCCUAAGGAGAAGACUGCGGGUUCGAGUCCCGUACGGAGCG", "note": "[C5G U26C A70G]", "yeast fitness": 0.632}, {"variant": "GUUCGGUUGGCGUAAUGGUAACGCGCCUCUCUCCUAAGGAGAAGACUGUGGGUUCGAGUCCCGUACGGAACG", "note": "[C5G U26C C30U C49U]", "yeast fitness": "≤ 0.5"}, {"variant": "GUUCGGUUGGCGUAAUGGUAACGCGCCUCCCUCCUAAGGAGAAGACUGCGGGUUGGAGACCCGGACGGAACG", "note": "[C5G U26C C55G U59A U64G]", "yeast fitness": "≤ 0.5"}, {"variant": "GUUCGGUUGGCGUAAUGGUAACGCGCCUCCCUCCUAAGGAGAAGACUGCGCGUUCGUGUCCCGUACGGAACG", "note": "[C5G U26C G51C A57U]", "yeast fitness": "≤ 0.5"}, {"variant": "GUUCGGUUGGCGUAAUGGUAACGCGGCUCCCUCGUAAGGCGAAGAUUGGGGGUUCGAGUCCCGUACGGAACG", "note": "[C5G U26G C34G A40C C46U C49G]", "yeast fitness": 0.558}, {"variant": "GUUCGGUUGGCGUAAUGGUAACGCGGCUCCCUCCUAACGAGAAGACUGCGCGUUCGAGUCCCGUACGGAACG", "note": "[C5G U26G G38C G51C]", "yeast fitness": "≤ 0.5"}, {"variant": "GUUCGGUUGGCGUAAUGGUAACGCGUCACCCUCCUAAGGAGAAGACUGCGGGUUCGAGUCCCGUACGGAACG", "note": "[C5G U28A]", "yeast fitness": 0.669}, {"variant": "GUUCGGUUGGCGUAAUGGUAACGCGUCACCCUCCUAAGGAGAAGACUGCGGGUUCGAGUCCCGUACCGAACG", "note": "[C5G U28A G67C]", "yeast fitness": 0.634}, {"variant": "GUUCGGUUGGCGUAAUGGUAACGCGUCCCCCUCCUAAGGAGAAGACUGCGGGUUCGAGUCCCGUACGGAACG", "note": "[C5G U28C]", "yeast fitness": 0.737}, {"variant": "GUUCGGUUGGCGUAAUGGUAACGCGUCCCCGUCCUAAGGAGAAGACUGCGGGUUCGAGUCCUGUACGGAACG", "note": "[C5G U28C C31G C62U]", "yeast fitness": "≤ 0.5"}, {"variant": "GUUCGGUUGGCGUAAUGGUAACGCGUCGCCUUCCUAAGGAGAAGACUGCGAGUACGAGACCCGUACGGAACG", "note": "[C5G U28G C31U G51A U54A U59A]", "yeast fitness": 0.522}, {"variant": "GUUCGGUUGGCGUAAUGGUAACGCGUCUCCCACCUAAGGAGAAGACUGCGGGUUCGAGUCCCGUACGGAACG", "note": "[C5G U32A]", "yeast fitness": 0.678}, {"variant": "GUUCGGUUGGCGUAAUGGUAACGCGUCUCCCACCUAAGGAGAAGACUCCGGGUUCGAGUCCUGUACGGAACG", "note": "[C5G U32A G48C C62U]", "yeast fitness": "≤ 0.5"}, {"variant": "GUUCGGUUGGCGUAAUGGUAACGCGUCUCCCGCCUAAGGAGAAGACUGCGGGUUCGAGUCCCGUACGGAACG", "note": "[C5G U32G]", "yeast fitness": 0.776}, {"variant": "GUUCGGUUGGCGUAAUGGUAACGCGUCUCCCUCCAAAGGAGAAGACUGCGGGUUCGAGUCCCGUACGGAACG", "note": "[C5G U35A]", "yeast fitness": 0.615}, {"variant": "GUUCGGUUGGCGUAAUGGUAACGCGUCUCCCUCCAAAGGGGAAGACUGCGGGUUCGAGUCCCGUACGGAACG", "note": "[C5G U35A A40G]", "yeast fitness": "≤ 0.5"}, {"variant": "GUUCGGUUGGCGUAAUGGUAACGCGUCUCCCUCCAAAGGAGAAGACUGAGCGUUCGAGUCCCGUACGGAACG", "note": "[C5G U35A C49A G51C]", "yeast fitness": "≤ 0.5"}, {"variant": "GUUCGGUUGGCGUAAUGGUAACGCGUCUCCCUCCCAAGGAGAAGACUGGGGGUUCGAGUCCCGUACGGAACG", "note": "[C5G U35C C49G]", "yeast fitness": "≤ 0.5"}, {"variant": "GUUCGGUUGGCGUAAUGGUAACGCGUCUCCCUCCCAAGGAGAAGACUGUGGGUUCGAGUCGCGUACGGAACG", "note": "[C5G U35C C49U C61G]", "yeast fitness": "≤ 0.5"}, {"variant": "GUUCGGUUGGCGUAAUGGUAACGCGUCUCCCUCCCAAGGAGAAGACUGCGGGUUCGAGUCCCGUAUGGAACG", "note": "[C5G U35C C66U]", "yeast fitness": 0.546}, {"variant": "GUUCGGUUGGCGUAAUGGUAACGCGUCUCCCUCCGAAGGAGAGGACUGUGGGUUCGAGUCCCAUUCGGAACG", "note": "[C5G U35G A43G C49U G63A A65U]", "yeast fitness": "≤ 0.5"}, {"variant": "GUUCGGUUGGCGUAAUGGUAACGCGUCUCCCUCCUAAGGAGAAGACAGCGGGUUCGAGUCCCGUACGGAACG", "note": "[C5G U47A]", "yeast fitness": 0.731}, {"variant": "GUUCGGUUGGCGUAAUGGUAACGCGUCUCCCUCCUAAGGAGAAGACAGCGGGUUCGAAUCCCGUACGGAACG", "note": "[C5G U47A G58A]", "yeast fitness": 0.567}, {"variant": "GUUCGGUUGGCGUAAUGGUAACGCGUCUCCCUCCUAAGGAGAAGACAGCGGGUUCGAGUCCCGUACGAAACG", "note": "[C5G U47A G68A]", "yeast fitness": "≤ 0.5"}]}]}
